{"source": "paper PMC8561282", "about": "(Haematologica, 2021)", "key": {"[1]": {"test_system": "RBC from WT, HuB3, HA Del and BS KO mice", "assay": "Glutathione oxidation", "format": "cell-based, mouse"}, "[2]": {"test_system": "pentose phosphate pathway", "assay": "1,2,3-13C3-glucose tracing", "format": "cell-based, mouse", "method_in_brief": "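Red cells from wild-type, humanized band 3, HA Del (lacking residues 1-11) and BS KO (lacking residues 12-23) mice were stimulated with methylene blue and incubated with 1,2,3-13C3-glucose at 37 °C for 1 h. In rescue arms, cells were preincubated with recombinant band 3 N-terminal peptide (residues 1-56). The read-out was the ratio of lactate isotopologues +3 (glycolysis) and +2 (pentose phosphate pathway), measured by UHPLC-MS.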"}, "[3]": {"test_system": "pentose phosphate pathway", "format": "cell-based, human", "conditions": "RBC lysates, 1,2,3-13C3-glucose 5 mM, 37 °C, 1 h, methylene blue; recombinant peptide", "method_in_brief": "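Red cell lysates came from the band 3 Neapolis subject (AE1 residues 1-11 absent) and from healthy donors (n=3). Lysates were incubated with 1,2,3-13C3-glucose at 37 °C for 1 h under methylene blue stimulation, with or without recombinant N-terminal band 3 peptide (residues 1-56). Isotopologues were measured by UHPLC-MS to assess pentose phosphate pathway activation.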"}, "[4]": {"test_system": "RBC cytosol and membrane proteins", "format": "binding, human", "conditions": "part of macromolecular complexes with direct interactors"}, "GAPDH": {"test_system": "GAPDH", "assay": "15N-HSQC NMR of band 3 peptide 1-56 upon titration of GAPDH", "format": "binding", "conditions": "25 °C, 100 or 200 GAPDH (mM in text, μM in legend)", "method_in_brief": "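15N-HSQC spectra of 15N-labelled recombinant band 3 peptide 1-56 were recorded at 25 °C on a 900 instrument using a standard sequence. Recombinant GAPDH (tetramer) was titrated at 0, 100 and 200 (units as printed are unreliable). Individual residue amide signals were followed across the titration.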"}, "[5]": {"conditions": "recombinant peptide, 1,2,3-13C3-glucose, methylene blue"}}, "note": "Entries after “also recorded” stand apart in the source; their conditions may differ."}
{"molecule": "CN(C)c1ccc2nc3ccc(=[N+](C)C)cc-3sc2c1", "note": "[MB, methylene blue, reference compound]", "values": [{"measurement": "Glutathione oxidation with MB", "setting": "[1]", "result": "increased glutathione oxidation (GSSG/GSH ratios)"}, {"measurement": "Activation of the PPP, methylene blue stimulation, HA Del", "setting": "[2]; 37 °C, 1 h, HA Del mouse RBC", "result": "ablated in HA Del mice"}]}
{"molecule": "AE11-56: recombinantly expressed peptide coding for amino acids 1-56 of the N-terminus of band 3 (AE1) (MEELQDDYEDMMEENLEQEEYEDPDIPESQMEEPAAHDTEATATDYHTTSHPGTHK; UniProt P02730 1-56, looked up, fragment)", "values": [{"measurement": "Rescue of the deficit in PPP activation, band 3 Neapolis", "setting": "[3]", "result": "a defect that was corrected by rescue; also recorded: partially rescued in vitro"}, {"measurement": "PPP activation and glycolysis with peptide, all mouse strains", "setting": "[2]; legend of Figure 1I, recombinant peptide, methylene blue", "result": "increased PPP activation and decreased glycolysis in HA Del mice and further exacerbated responses in all the other strains"}, {"measurement": "PPP activation with peptide, BS KO mouse RBC", "setting": "[2]; [5]", "result": "higher basal levels and further increases in PPP activation by MB"}, {"measurement": "PPP activation with peptide, HA Del mouse RBC", "setting": "[2]; [5]", "result": "the defect in PPP activation of HA Del mice was rescued"}, {"measurement": "Candidate indirect interactors by pull-down followed by crosslinking", "setting": "[4]", "result": "peroxiredoxin 2,[51] peroxiredoxin 6, catalase, phosphofructokinase isoforms,[12] proteins 4.1 and 4.2, glucose phosphate isomerase, stomatin, adducin b, carbonic anhydrase 1, and 1-phosphatidylinositol 4,5-bisphosphate phosphodiesterase η-2"}, {"measurement": "Y8 amide signal upon GAPDH titration", "setting": "GAPDH", "result": "near complete disappearance of the central Y8 amide"}, {"measurement": "Y46 amide signal upon GAPDH titration", "setting": "GAPDH", "result": "no chemical shift perturbations"}]}
